# Measurements gathered from unrelated publications.
# Compare with care: the assays were run in different laboratories.
# Target: Serine/threonine-protein kinase ULK3 (ULK3, Homo sapiens, UniProt Q6PHR2)
# One construct used (Q6PHR2 1-472): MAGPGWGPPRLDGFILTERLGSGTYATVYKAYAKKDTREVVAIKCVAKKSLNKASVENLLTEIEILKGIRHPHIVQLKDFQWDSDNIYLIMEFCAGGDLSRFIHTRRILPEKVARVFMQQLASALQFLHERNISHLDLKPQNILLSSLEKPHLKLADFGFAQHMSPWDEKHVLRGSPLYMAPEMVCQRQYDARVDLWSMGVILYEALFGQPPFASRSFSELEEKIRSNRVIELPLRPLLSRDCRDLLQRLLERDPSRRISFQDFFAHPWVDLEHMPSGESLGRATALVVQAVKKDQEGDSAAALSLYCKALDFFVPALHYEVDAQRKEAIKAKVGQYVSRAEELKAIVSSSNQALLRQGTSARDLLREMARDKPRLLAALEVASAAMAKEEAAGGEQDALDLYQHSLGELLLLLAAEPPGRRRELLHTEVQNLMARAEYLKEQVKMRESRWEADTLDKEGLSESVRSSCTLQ
Structure (SMILES),effect on,technique,concentration,remaining binding [%]
O=C(NCCCN1CCOCC1)c1ccc(Nc2ncc(Cl)c(-c3ccc(Cl)s3)n2)cc1,binding,competition with immobilised ligand,1 µM,6.5
CN(C)c1ncc(F)c(-c2cnn3ncccc23)n1,binding,,1 µM,72
O=C(c1ccc(Nc2nccc(-c3cc4ccccc4s3)n2)cc1)N1CCC(N2CCCC2)CC1,binding,competition with immobilised ligand,1 µM,0.4
Cc1cc(-c2cc(C(F)(F)F)ccc2O[C@H]2C[C@@]2(CNS(=O)(=O)c2ccc([N+](=O)[O-])cc2)c2ccc(F)cc2F)[nH]n1,cell-free assay,competition with immobilised ligand,0.3 µM,9.8
c1cncc(-c2cccc(Nc3nccc(NC4CCCCC4)n3)c2)c1,binding,competition with immobilised ligand,10 µM,44
Nc1ncc2c(n1)-c1c([nH]c3ccc(C#CC4CC4)cc13)CCCC2,binding,competition with immobilised ligand,1 µM,86
CN(C)c1nccc(-c2cnn3ncccc23)n1,binding,,1 µM,77
CC(=O)Nc1c(C(C)=O)c(=O)n(C)c2nc(-c3ccc(Cl)cc3Cl)c(-c3ccc(Cl)cc3)cc12,cell-free assay,competition with immobilised ligand,1 µM,75
O=C(c1ccc(Nc2ncc(Cl)c(-c3ccc(Cl)s3)n2)cc1)N1CCC(N2CCCC2)CC1,binding,competition with immobilised ligand,1 µM,0.1
CN(C)c1ncnc(-c2ccc3nc(Nc4cc(CN5CCN(C(=O)CC(F)(F)F)CC5)ccn4)[nH]c3c2)c1Cl,cell-free assay,competition with immobilised ligand,1 µM,61
N[C@H]1CCN(c2nccc(-c3cnn4ncccc34)n2)C1,binding,,1 µM,86
O=C(Nc1c[nH]nc1C(=O)NC1CCNCC1)c1cc(F)cc(F)c1,binding,competition with immobilised ligand,1 µM,100
Cn1nc(C(=O)NCc2ccc(C(=O)O)cc2)cc1-c1ccc2[nH]ccc2c1,cell-free assay,competition with immobilised ligand,0.1 µM,99
CCN1CCN(Cc2ccc(C(=O)Nc3ccc(C)c(Oc4ccc5c(c4)CC(=O)N5)c3)cc2C(F)(F)F)CC1,binding,competition with immobilised ligand,1 µM,100
O=C(Nc1cccnn1)N1CC(C/C=C/c2cncc(Oc3ccc(C(F)(F)F)cn3)n2)C1,cell-free assay,competition with immobilised ligand,1 µM,82
COc1cnc(Nc2cccc(S(N)(=O)=O)c2)nc1N1CCN(c2ccccc2)CC1,binding,competition with immobilised ligand,1 µM,79
Cn1cc(Cl)c2c(Oc3c(F)cc(Nc4cc(Cl)nc(N)n4)cc3F)ccnc21,cell-free assay,competition with immobilised ligand,0.1 µM,85
F[C@@H]1CCN(c2nccc(-c3cnn4ncccc34)n2)C1,binding,,1 µM,100
CS(=O)(=O)NCC[C@H](NC(=O)c1cncc2c1cnn2-c1ccc(F)cc1)c1ccnc(S(C)(=O)=O)c1,cell-free assay,competition with immobilised ligand,1 µM,100
CN(C)c1nccc(-c2cnc3ncccn23)n1,binding,,1 µM,75
